How the values were obtained:
[1] = tested on: A2780/CisR ovarian cancer xenograft; assay: Anti-tumor efficacy in A2780/CisR ovarian cancer xenograft model; type: in vivo, mice; details: q4d x 4, 20 mg/kg PTX and/or 20 mg/kg CP, cisplatin 3 mg/kg
[2] = tested on: A2780 ovarian cancer cell line; assay: MTT cytotoxicity assay in A2780 cells; type: cell-based, human; details: 72 h
How it was run: (§1)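 Cells grown in RPMI1640 with 10% FBS and 1% penicillin-streptomycin, seeded at 3000 cells/well 24 h before treatment, then exposed to free or micelle-incorporated drug serially diluted in full medium for 72 h. MTT added for 4 h at 37°C, formazan dissolved in DMSO, absorbance read at 562 nm. Survival relative to untreated wells; six wells, mean ± standard deviation; IC50 from fitted curves.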

[3] = tested on: LCC-6-MDR orthotopic tumor; assay: Anti-tumor efficacy in orthotopic LCC-6-MDR breast cancer model; type: in vivo, mice; details: q4d x 4; 60 mg/kg PTX and/or 4.5 mg/kg C6CP, cisplatin 3 mg/kg
[4] = tested on: A2780/CisR (cisplatin resistant) ovarian cancer cell line; assay: MTT cytotoxicity and combination index in A2780/CisR cells; type: cell-based, human; details: 72 h
How it was run: as §1

N.N.[Cl][Pt][Cl] [cisplatin]
effect on tumor growth [1]: small but significant effect by delaying the tumor growth | median lifespan ([1]; untreated 10.5 days): 14.5 days | IC50 [2]: 1.141 µg/mL | antitumor effect [3]: considerable antitumor effect | IC50 [4]: 10.88 µg/mL
